ChEMBL document CHEMBL3769383, “Cefsulodin Inspired Potent and Selective Inhibitors of mPTPB, a Virulent Phosphatase from Mycobacterium tuberculosis” (ACS Med Chem Lett, 2015)
Activity calls are given as the source filed them. No cut-off for these calls is given here.

Tests used:
[1] = target: Receptor-type tyrosine-protein phosphatase mu (Homo sapiens) (UniProt P28827); test: Inhibition of PTPmu (unknown origin) using pNPP as substrate at 200 uM after 5 mins by spectrophotometry
Procedure, shortened: (§1)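 Single-point screen: the test compound is present at 200 μM in the assay (a compound concentration, not a substrate level). The read-out is phosphatase-catalysed hydrolysis of para-nitrophenyl phosphate.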

[2] = target: RAC-alpha serine/threonine-protein kinase (Mus musculus) (UniProt P31750); test: Effect on Akt phosphorylation in mouse RAW264.7 cells transfected with empty vector at 10 to 40 nM pre-treated for 1 hrs followed by stimulation with IFNgamma for 1 hr by Western blotting method; assay type: cell-based
[3] = target: Serine/threonine-protein phosphatase 5 (Homo sapiens) (UniProt P53041); test: Inhibition of PP5 (unknown origin) using pNPP as substrate at 200 uM after 5 mins by spectrophotometry; procedure, shortened: as §1
[4] = Selectivity ratio of IC50 for LAR (unknown origin) to IC50 for Mycobacterium tuberculosis PTPB
[5] = target: Tyrosine-protein phosphatase non-receptor type 7 (Homo sapiens) (UniProt P35236); test: Inhibition of HePTP (unknown origin) expressed in Escherichia coli using pNPP as substrate at 200 uM after 5 mins by spectrophotometry; procedure, shortened: as §1
Tyrosine-protein phosphatase non-receptor type 7 (Homo sapiens), sequence (P35236 whole entry): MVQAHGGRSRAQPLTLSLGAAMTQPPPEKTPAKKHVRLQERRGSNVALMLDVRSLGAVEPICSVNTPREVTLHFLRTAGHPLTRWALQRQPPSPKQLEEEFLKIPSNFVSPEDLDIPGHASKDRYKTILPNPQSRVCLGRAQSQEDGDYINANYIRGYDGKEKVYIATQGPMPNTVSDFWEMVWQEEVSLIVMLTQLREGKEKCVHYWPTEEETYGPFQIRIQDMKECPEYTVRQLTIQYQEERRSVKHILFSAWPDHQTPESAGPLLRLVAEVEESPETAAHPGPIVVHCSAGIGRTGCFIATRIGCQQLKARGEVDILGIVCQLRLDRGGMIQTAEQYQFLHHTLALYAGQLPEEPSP

[6] = Selectivity ratio of IC50 for PP5 (unknown origin) to IC50 for Mycobacterium tuberculosis PTPB
[7] = Selectivity ratio of IC50 for CDC14A (unknown origin) to IC50 for Mycobacterium tuberculosis PTPB
[8] = target: Mitogen-activated protein kinase 1 and 3 (ERK2 and ERK1) (Mus musculus) (UniProt P63085+Q63844); test: Effect on ERK1/2 phosphorylation in mouse RAW264.7 cells transfected with empty vector at 10 to 40 nM pre-treated for 1 hrs followed by stimulation with IFNgamma for 1 hr by Western blotting method; assay type: cell-based
[9] = Selectivity ratio of IC50 for PTPepsilon (unknown origin) to IC50 for Mycobacterium tuberculosis PTPB
Procedure, shortened: (§2)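 Each phosphatase in the 25-enzyme panel was tested for inhibition at 200 μM compound. The mPTPB IC50 was determined against mPTPB-catalysed hydrolysis of para-nitrophenyl phosphate. The ratio is the panel-enzyme IC50 divided by the mPTPB IC50.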

[10] = Reversible competitive inhibition of Mycobacterium tuberculosis PTPB expressed in Escherichia coli BL21/DE3 cells using pNPP as substrate after 5 mins by Lineweaver-Burk plot analysis
[11] = Selectivity ratio of IC50 for MKP5 (unknown origin) to IC50 for Mycobacterium tuberculosis PTPB
[12] = target: Tyrosine-protein phosphatase non-receptor type 6 (Homo sapiens) (UniProt P29350); test: Inhibition of SHP1 (unknown origin) expressed in Escherichia coli using pNPP as substrate at 200 uM after 5 mins by spectrophotometry; procedure, shortened: as §1
Tyrosine-protein phosphatase non-receptor type 6 (Homo sapiens), sequence (P29350 whole entry): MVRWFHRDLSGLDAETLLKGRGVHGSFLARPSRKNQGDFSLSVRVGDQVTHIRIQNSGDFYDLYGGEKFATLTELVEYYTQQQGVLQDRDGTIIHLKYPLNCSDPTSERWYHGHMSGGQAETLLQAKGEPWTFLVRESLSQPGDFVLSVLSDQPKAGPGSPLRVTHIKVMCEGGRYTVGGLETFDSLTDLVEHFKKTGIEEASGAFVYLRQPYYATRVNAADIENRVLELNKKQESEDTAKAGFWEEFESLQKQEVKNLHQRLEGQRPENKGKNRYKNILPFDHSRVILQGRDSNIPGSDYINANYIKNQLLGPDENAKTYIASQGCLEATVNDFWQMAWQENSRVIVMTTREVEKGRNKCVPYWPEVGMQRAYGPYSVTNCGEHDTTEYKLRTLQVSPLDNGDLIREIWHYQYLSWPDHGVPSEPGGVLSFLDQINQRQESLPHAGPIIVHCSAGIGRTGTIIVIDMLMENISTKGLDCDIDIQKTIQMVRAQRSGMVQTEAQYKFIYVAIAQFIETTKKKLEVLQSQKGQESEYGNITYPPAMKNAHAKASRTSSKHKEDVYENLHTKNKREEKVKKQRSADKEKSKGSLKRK

[13] = target: Tyrosine-protein phosphatase non-receptor type 13 (Homo sapiens) (UniProt Q12923); test: Inhibition of FAP1 (unknown origin) expressed in Escherichia coli using pNPP as substrate at 200 uM after 5 mins by spectrophotometry; procedure, shortened: as §1
[14] = Inhibition of Mycobacterium tuberculosis PTPB expressed in Escherichia coli BL21/DE3 cells using pNPP as substrate after 5 mins by spectrophotometry
[15] = Selectivity ratio of IC50 for Meg2 (unknown origin) to IC50 for Mycobacterium tuberculosis PTPB
[16] = target: Receptor-type tyrosine-protein phosphatase F (Homo sapiens) (UniProt P10586); test: Inhibition of LAR (unknown origin) using pNPP as substrate at 200 uM after 5 mins by spectrophotometry; procedure, shortened: as §1
[17] = target: Tyrosine-protein phosphatase non-receptor type 1 (Homo sapiens) (UniProt P18031); test: Inhibition of PTP1B (unknown origin) expressed in Escherichia coli using pNPP as substrate at 200 uM after 5 mins by spectrophotometry; procedure, shortened: as §1
[18] = Selectivity ratio of IC50 for PTPalpha (unknown origin) to IC50 for Mycobacterium tuberculosis PTPB; procedure, shortened: as §2
[19] = target: Receptor-type tyrosine-protein phosphatase C (Homo sapiens) (UniProt P08575); test: Inhibition of CD45 (unknown origin) expressed in Escherichia coli using pNPP as substrate at 200 uM after 5 mins by spectrophotometry; procedure, shortened: as §1
Laforin (Homo sapiens) = Laforin (Homo sapiens) (UniProt O95278); test: Inhibition of Laforin (unknown origin) using pNPP as substrate at 200 uM after 5 mins by spectrophotometry; procedure, shortened: as §1
Laforin (Homo sapiens), sequence (O95278 whole entry): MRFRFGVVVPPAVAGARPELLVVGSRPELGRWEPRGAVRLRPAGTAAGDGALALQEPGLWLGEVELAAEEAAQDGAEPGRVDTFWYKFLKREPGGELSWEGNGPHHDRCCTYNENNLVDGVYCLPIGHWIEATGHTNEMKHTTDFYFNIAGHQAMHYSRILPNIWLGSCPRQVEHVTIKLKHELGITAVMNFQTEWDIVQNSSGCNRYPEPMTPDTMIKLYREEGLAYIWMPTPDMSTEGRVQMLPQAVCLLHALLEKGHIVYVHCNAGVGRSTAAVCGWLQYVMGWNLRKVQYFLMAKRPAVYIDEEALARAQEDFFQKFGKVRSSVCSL

RAW264.7 [20] = test: Inhibition of Mycobacterium tuberculosis PTPB transfected in mouse RAW264.7 cells decrease in Akt phosphorylation pre-treated for 1 hrs followed by stimulation with IFNgamma for 1 hr by Western blotting method; assay type: cell-based
[21] = tested on: Mycobacterium tuberculosis; test: Selectivity ratio of IC50 for Mycobacterium tuberculosis PTPA to IC50 for Mycobacterium tuberculosis PTPB
[22] = Selectivity ratio of IC50 for FAP1 (unknown origin) to IC50 for Mycobacterium tuberculosis PTPB
[23] = target: Tyrosine-protein phosphatase non-receptor type 2 (Homo sapiens) (UniProt P17706); test: Inhibition of TC-PTP (unknown origin) using pNPP as substrate at 200 uM after 5 mins by spectrophotometry; procedure, shortened: as §1
[24] = target: Dual specificity protein phosphatase 3 (Homo sapiens) (UniProt P51452); test: Inhibition of VHR (unknown origin) using pNPP as substrate at 200 uM after 5 mins by spectrophotometry; procedure, shortened: as §1
Dual specificity protein phosphatase 3 (Homo sapiens), sequence (P51452 whole entry, looked up): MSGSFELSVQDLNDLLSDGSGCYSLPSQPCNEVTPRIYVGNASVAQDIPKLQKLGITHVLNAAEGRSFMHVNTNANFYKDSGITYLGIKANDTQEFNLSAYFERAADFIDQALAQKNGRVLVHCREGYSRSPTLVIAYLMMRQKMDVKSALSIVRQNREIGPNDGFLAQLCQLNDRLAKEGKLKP

[25] = target: Dual specificity protein phosphatase 22 (Homo sapiens) (UniProt Q9NRW4); test: Inhibition of VHX (unknown origin) expressed in Escherichia coli using pNPP as substrate at 200 uM after 5 mins by spectrophotometry; procedure, shortened: as §1
Dual specificity protein phosphatase 22 (Homo sapiens), sequence (Q9NRW4 whole entry): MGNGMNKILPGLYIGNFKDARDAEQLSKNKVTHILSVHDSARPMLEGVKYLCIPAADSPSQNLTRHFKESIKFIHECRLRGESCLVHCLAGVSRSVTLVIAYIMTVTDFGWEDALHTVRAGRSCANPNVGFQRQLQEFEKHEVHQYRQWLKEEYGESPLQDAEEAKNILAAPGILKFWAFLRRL

[26] = target: Tyrosine-protein phosphatase non-receptor type 9 (Homo sapiens) (UniProt P43378); test: Inhibition of Meg2 (unknown origin) using pNPP as substrate at 200 uM after 5 mins by spectrophotometry; procedure, shortened: as §1
RAW264.7 [27] = test: Inhibition of Mycobacterium tuberculosis PTPB transfected in mouse RAW264.7 cells assessed as increase in p38 phosphorylation pre-treated for 1 hrs followed by stimulation with IFNgamma for 1 hr by Western blotting method; assay type: cell-based
[28] = target: Low molecular weight phosphotyrosine protein phosphatase (Homo sapiens) (UniProt P24666); test: Inhibition of LMWPTP (unknown origin) using pNPP as substrate at 200 uM after 5 mins by spectrophotometry; procedure, shortened: as §1
[29] = Selectivity ratio of IC50 for PTPsigma (unknown origin) to IC50 for Mycobacterium tuberculosis PTPB; procedure, shortened: as §2
[30] = target: MAP kinase p38 (Mus musculus) (UniProt P47811+O08911+Q9WUI1+Q9Z1B7); test: Effect on p38 phosphorylation in mouse RAW264.7 cells transfected with empty vector at 10 to 40 nM pre-treated for 1 hrs followed by stimulation with IFNgamma for 1 hr by Western blotting method; assay type: cell-based
[31] = target: Receptor-type tyrosine-protein phosphatase beta (Homo sapiens) (UniProt P23467); test: Inhibition of PTPbeta (unknown origin) using pNPP as substrate at 200 uM after 5 mins by spectrophotometry; procedure, shortened: as §1
Receptor-type tyrosine-protein phosphatase beta (Homo sapiens), sequence (P23467 23-1997 limits assumed): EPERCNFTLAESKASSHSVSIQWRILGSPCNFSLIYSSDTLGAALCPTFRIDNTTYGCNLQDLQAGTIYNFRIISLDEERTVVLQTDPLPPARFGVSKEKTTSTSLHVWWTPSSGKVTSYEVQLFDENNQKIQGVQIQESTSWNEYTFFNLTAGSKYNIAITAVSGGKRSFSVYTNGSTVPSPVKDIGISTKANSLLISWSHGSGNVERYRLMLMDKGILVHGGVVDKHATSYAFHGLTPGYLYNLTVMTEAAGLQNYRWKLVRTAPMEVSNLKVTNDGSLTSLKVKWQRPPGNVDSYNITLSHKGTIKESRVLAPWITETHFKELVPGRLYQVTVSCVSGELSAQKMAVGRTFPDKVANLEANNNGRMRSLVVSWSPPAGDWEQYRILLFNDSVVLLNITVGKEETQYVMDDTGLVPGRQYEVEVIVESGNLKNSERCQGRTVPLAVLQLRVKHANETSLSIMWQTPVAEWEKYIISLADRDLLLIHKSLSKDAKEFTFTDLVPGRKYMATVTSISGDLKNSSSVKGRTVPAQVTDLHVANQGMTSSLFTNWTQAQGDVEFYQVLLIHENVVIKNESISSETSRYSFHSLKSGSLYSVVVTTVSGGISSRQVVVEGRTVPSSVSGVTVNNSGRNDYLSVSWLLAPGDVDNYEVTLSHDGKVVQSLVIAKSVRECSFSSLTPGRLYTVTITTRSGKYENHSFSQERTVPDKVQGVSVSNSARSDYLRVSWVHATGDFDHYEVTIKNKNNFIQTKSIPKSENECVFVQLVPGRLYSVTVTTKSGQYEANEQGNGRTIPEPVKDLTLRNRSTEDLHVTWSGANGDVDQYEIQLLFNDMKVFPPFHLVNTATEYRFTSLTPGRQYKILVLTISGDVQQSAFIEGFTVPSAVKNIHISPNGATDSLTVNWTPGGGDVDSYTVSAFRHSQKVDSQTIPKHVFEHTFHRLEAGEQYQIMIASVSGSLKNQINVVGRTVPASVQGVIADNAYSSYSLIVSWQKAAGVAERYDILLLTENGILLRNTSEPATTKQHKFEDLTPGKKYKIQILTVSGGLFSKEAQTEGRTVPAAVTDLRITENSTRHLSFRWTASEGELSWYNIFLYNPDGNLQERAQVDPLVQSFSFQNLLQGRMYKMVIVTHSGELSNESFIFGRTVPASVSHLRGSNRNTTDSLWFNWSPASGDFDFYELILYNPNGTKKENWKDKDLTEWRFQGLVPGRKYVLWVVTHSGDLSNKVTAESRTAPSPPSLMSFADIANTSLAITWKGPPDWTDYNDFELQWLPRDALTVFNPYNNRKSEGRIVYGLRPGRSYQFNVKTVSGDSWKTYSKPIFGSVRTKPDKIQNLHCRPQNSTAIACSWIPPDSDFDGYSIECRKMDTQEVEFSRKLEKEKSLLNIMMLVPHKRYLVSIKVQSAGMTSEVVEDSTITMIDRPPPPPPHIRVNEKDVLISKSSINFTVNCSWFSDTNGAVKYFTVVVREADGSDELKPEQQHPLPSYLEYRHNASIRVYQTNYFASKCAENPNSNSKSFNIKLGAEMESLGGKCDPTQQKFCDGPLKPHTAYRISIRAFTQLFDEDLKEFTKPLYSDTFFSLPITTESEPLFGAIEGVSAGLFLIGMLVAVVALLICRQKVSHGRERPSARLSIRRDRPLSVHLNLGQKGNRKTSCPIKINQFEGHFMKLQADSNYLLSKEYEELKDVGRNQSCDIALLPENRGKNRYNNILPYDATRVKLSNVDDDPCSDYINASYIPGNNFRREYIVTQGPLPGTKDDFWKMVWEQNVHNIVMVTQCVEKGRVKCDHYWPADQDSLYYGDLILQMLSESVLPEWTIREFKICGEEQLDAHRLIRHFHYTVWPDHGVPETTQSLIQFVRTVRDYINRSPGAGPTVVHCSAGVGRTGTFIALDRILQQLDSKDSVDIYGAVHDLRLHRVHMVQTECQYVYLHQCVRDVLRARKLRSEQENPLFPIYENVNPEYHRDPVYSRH

[32] = Selectivity ratio of IC50 for LYP (unknown origin) to IC50 for Mycobacterium tuberculosis PTPB
[33] = target: Tyrosine-protein phosphatase non-receptor type 3 (Homo sapiens) (UniProt P26045); test: Inhibition of PTPH1 (unknown origin) using pNPP as substrate at 200 uM after 5 mins by spectrophotometry; procedure, shortened: as §1
[34] = Selectivity ratio of IC50 for Laforin (unknown origin) to IC50 for Mycobacterium tuberculosis PTPB
RAW264.7 [35] = test: Inhibition of Mycobacterium tuberculosis PTPB transfected in mouse RAW264.7 cells assessed as increase in ERK1/2 phosphorylation pre-treated for 1 hrs followed by stimulation with IFNgamma for 1 hr by Western blotting method; assay type: cell-based
[36] = target: Tyrosine-protein phosphatase non-receptor type 11 (Homo sapiens) (UniProt Q06124); test: Inhibition of SHP2 (unknown origin) expressed in Escherichia coli using pNPP as substrate at 200 uM after 5 mins by spectrophotometry; procedure, shortened: as §1
[37] = Selectivity ratio of IC50 for PTPmu (unknown origin) to IC50 for Mycobacterium tuberculosis PTPB; procedure, shortened: as §2
[38] = Selectivity ratio of IC50 for CD45 (unknown origin) to IC50 for Mycobacterium tuberculosis PTPB
[39] = Selectivity ratio of IC50 for PTPH1 (unknown origin) to IC50 for Mycobacterium tuberculosis PTPB; procedure, shortened: as §2
[40] = target: Tyrosine-protein phosphatase non-receptor type 22 (Homo sapiens) (UniProt Q9Y2R2); test: Inhibition of LYP (unknown origin) expressed in Escherichia coli using pNPP as substrate at 200 uM after 5 mins by spectrophotometry; procedure, shortened: as §1
[41] = Selectivity ratio of IC50 for SHP2 (unknown origin) to IC50 for Mycobacterium tuberculosis PTPB; procedure, shortened: as §2
[42] = target: Dual specificity protein phosphatase CDC14A (Homo sapiens) (UniProt Q9UNH5); test: Inhibition of CDC14A (unknown origin) using pNPP as substrate at 200 uM after 5 mins by spectrophotometry; procedure, shortened: as §1
Dual specificity protein phosphatase CDC14A (Homo sapiens), sequence (Q9UNH5 whole entry): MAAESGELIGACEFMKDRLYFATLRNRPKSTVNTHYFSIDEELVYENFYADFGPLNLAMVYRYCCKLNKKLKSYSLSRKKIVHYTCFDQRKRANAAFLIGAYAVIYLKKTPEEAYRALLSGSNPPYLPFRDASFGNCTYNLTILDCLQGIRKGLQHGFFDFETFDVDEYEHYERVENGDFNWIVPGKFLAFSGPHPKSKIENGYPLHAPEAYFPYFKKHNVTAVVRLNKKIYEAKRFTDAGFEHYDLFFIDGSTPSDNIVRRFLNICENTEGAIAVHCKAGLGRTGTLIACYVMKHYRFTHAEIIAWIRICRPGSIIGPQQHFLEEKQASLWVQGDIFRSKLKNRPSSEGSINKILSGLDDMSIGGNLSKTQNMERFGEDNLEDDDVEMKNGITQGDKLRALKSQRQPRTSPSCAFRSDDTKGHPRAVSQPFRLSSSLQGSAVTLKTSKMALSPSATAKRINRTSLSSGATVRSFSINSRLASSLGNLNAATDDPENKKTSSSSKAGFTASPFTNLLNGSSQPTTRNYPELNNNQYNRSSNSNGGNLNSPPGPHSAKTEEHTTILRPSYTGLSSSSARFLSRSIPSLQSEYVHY

[43] = target: Receptor-type tyrosine-protein phosphatase S (Homo sapiens) (UniProt Q13332); test: Inhibition of PTPsigma (unknown origin) using pNPP as substrate at 200 uM after 5 mins by spectrophotometry; procedure, shortened: as §1
[44] = Selectivity ratio of IC50 for PTPgamma (unknown origin) to IC50 for Mycobacterium tuberculosis PTPB; procedure, shortened: as §2
[45] = Selectivity ratio of IC50 for VHX (unknown origin) to IC50 for Mycobacterium tuberculosis PTPB; procedure, shortened: as §2
[46] = Selectivity ratio of IC50 for VHR (unknown origin) to IC50 for Mycobacterium tuberculosis PTPB; procedure, shortened: as §2
[47] = Selectivity ratio of IC50 for PTP1B (unknown origin) to IC50 for Mycobacterium tuberculosis PTPB
[48] = target: Dual specificity protein phosphatase 10 (Homo sapiens) (UniProt Q9Y6W6); test: Inhibition of MKP5 (unknown origin) using pNPP as substrate at 200 uM after 5 mins by spectrophotometry; procedure, shortened: as §1
[49] = Selectivity ratio of IC50 for TC-PTP (unknown origin) to IC50 for Mycobacterium tuberculosis PTPB; procedure, shortened: as §2
[50] = target: Receptor-type tyrosine-protein phosphatase epsilon (Homo sapiens) (UniProt P23469); test: Inhibition of PTPepsilon (unknown origin) using pNPP as substrate at 200 uM after 5 mins by spectrophotometry; procedure, shortened: as §1
Receptor-type tyrosine-protein phosphatase epsilon (Homo sapiens), sequence (P23469 whole entry): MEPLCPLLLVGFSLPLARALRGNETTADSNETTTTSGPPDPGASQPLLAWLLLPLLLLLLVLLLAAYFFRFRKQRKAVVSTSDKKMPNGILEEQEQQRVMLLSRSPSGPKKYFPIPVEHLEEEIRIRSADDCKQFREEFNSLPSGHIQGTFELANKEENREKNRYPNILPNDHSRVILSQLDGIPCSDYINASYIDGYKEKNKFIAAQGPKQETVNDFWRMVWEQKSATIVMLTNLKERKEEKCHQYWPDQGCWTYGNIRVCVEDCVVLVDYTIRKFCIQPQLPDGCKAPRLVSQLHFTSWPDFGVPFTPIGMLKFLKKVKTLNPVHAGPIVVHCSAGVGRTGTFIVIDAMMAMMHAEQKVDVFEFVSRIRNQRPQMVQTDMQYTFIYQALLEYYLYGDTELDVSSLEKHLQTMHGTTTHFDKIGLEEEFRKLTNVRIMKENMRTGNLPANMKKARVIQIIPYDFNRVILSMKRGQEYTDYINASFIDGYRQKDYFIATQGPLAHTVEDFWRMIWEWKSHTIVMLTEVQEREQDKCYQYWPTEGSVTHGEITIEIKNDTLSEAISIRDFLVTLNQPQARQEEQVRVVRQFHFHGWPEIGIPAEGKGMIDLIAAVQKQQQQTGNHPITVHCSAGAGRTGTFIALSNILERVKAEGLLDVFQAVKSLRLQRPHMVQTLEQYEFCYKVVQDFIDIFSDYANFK

[51] = Selectivity ratio of IC50 for HePTP (unknown origin) to IC50 for Mycobacterium tuberculosis PTPB
[52] = target: Low molecular weight protein-tyrosine phosphatase A (Mycobacterium tuberculosis) (UniProt P9WIA1); test: Inhibition of Mycobacterium tuberculosis PTPA expressed in Escherichia coli using pNPP as substrate at 200 uM after 5 mins by spectrophotometry; procedure, shortened: as §1
[53] = Selectivity ratio of IC50 for SHP1 (unknown origin) to IC50 for Mycobacterium tuberculosis PTPB; procedure, shortened: as §2
[54] = Selectivity ratio of IC50 for LMWPTP (unknown origin) to IC50 for Mycobacterium tuberculosis PTPB
[55] = target: Receptor-type tyrosine-protein phosphatase gamma (Homo sapiens) (UniProt P23470); test: Inhibition of PTPgamma (unknown origin) using pNPP as substrate at 200 uM after 5 mins by spectrophotometry; procedure, shortened: as §1
[56] = Selectivity ratio of IC50 for PTPbeta (unknown origin) to IC50 for Mycobacterium tuberculosis PTPB; procedure, shortened: as §2
[57] = target: Receptor-type tyrosine-protein phosphatase alpha (Homo sapiens) (UniProt P18433); test: Inhibition of PTPalpha (unknown origin) using pNPP as substrate at 200 uM after 5 mins by spectrophotometry; procedure, shortened: as §1

Structure (SMILES): O=C(C(c1ccccc1)S(=O)(=O)O)N1CCCC2CCCCC21 (racemic)
- inhibition [1]: inactive
- Activity [2]: inactive
- inhibition [3]: inactive
- Ratio IC50 [4]: > 10000
- inhibition [5]: inactive
- Ratio IC50 [6]: > 10000
- Ratio IC50 [7]: > 10000
- Activity [8]: inactive
- Ratio IC50 [9]: > 10000
- Ki [10]: 7.9 nM
- Ratio IC50 [11]: > 10000
- inhibition [12]: inactive
- inhibition [13]: inactive
- IC50 [14]: 18 nM
- Ratio IC50 [15]: > 10000
- inhibition [16]: inactive
- inhibition [17]: inactive
- Ratio IC50 [18]: > 10000
- inhibition [19]: inactive
- inhibition (Laforin (Homo sapiens)): inactive
- inhibition (RAW264.7 [20]): Dose-dependent effect
- Ratio IC50 [21]: > 10000
- Ratio IC50 [22]: > 10000
- inhibition [23]: inactive
- inhibition [24]: inactive
- inhibition [25]: inactive
- inhibition [26]: inactive
- inhibition (RAW264.7 [27]): Dose-dependent effect
- inhibition [28]: inactive
- Ratio IC50 [29]: > 10000
- Activity [30]: inactive
- inhibition [31]: inactive
- Ratio IC50 [32]: > 10000
- inhibition [33]: inactive
- Ratio IC50 [34]: > 10000
- inhibition (RAW264.7 [35]): Dose-dependent effect
- inhibition [36]: inactive
- Ratio IC50 [37]: > 10000
- Ratio IC50 [38]: > 10000
- Ratio IC50 [39]: > 10000
- inhibition [40]: inactive
- Ratio IC50 [41]: > 10000
- inhibition [42]: inactive
- inhibition [43]: inactive
- Ratio IC50 [44]: > 10000
- Ratio IC50 [45]: > 10000
- Ratio IC50 [46]: > 10000
- Ratio IC50 [47]: > 10000
- inhibition [48]: inactive
- Ratio IC50 [49]: > 10000
- inhibition [50]: inactive
- Ratio IC50 [51]: > 10000
- inhibition [52]: inactive
- Ratio IC50 [53]: > 10000
- Ratio IC50 [54]: > 10000
- inhibition [55]: inactive
- Ratio IC50 [56]: > 10000
- inhibition [57]: inactive
